TAAR1 agonist – agonists of human TAAR1. hit rate 0.99% among 360,000. Q96RJ0. activation, % at 3 µM. CHO RD-HGA16 TAAR1, Fluo-8 calcium fluorescence; vehicle wells 0%, saturating PEA agonist 100%;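 active = activation above the mean activation of all test compounds in the run plus 3 SD, cut at about 38% in these data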
Target sequence (Q96RJ0 whole entry, looked up): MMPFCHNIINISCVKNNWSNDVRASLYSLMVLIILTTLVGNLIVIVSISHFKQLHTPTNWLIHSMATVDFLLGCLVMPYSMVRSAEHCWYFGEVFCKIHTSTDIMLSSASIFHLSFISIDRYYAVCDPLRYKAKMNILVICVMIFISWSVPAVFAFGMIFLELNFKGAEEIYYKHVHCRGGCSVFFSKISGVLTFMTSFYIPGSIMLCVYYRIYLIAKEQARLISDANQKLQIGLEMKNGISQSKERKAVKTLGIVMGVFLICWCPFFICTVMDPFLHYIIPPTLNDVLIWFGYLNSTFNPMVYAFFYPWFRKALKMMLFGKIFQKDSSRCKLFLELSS
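Assay system – CHO-derived RD-HGA16 cells with stable Gα16 and human TAAR1 · Compound dosing – one-point dosing at 3 µM (nominal) · Incubation – 17-24 h seeding, 75 min 37 °C dye, 30 min RT · Measured by – kinetic Fluo-8 calcium fluorescence · Control set – DMSO vehicle as 0%, PEA at EC100 as 100% · Repeats – single well for each compound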
OX1R antag-1 – antagonists of human orexin 1 receptor (OX1R) | O43613 | OX1R-expressing cells, FRET antagonist read-out | inhibition, % at 6.6 µM | hit rate 1.8% among 330,000 | AID 485270; in the data active = inhibition mostly above about 38%, no sharp cut-off; inactive = mostly below about 40%;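 note: 0% = agonist challenge alone and 100% = reference antagonist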
GPR7 antag – blocks human GPR7 receptor signaling. GPR7-expressing cells, fluorescence antagonist assay. inhibition, % at 4.4 µM. hit rate 1.1% among 290,000. AID 1861; in the data active = inhibition above about 16%, passing the limit was not always enough;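 note: cells stimulated with the agonist NPW; 0% = agonist with vehicle and 100% = vehicle without agonist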
Target sequence (P48145 whole entry, looked up): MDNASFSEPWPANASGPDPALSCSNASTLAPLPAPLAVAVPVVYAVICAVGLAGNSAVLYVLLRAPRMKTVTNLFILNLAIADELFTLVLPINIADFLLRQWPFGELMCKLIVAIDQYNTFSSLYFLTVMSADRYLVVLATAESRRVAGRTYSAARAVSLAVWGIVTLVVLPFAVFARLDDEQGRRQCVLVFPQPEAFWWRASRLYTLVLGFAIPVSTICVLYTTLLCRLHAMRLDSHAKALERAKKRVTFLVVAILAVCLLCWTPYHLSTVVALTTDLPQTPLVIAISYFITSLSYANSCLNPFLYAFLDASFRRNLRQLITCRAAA
OX1R antag-2 – antagonists of human orexin 1 receptor; hit rate 0.43% among 330,000; CHO/OX1R cells, Fluo-8 calcium fluorescence, orexin A; AID 434989; O43613; inhibition, % at 5 µM;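 active = inhibition above its plate's threshold, mean inhibition of all tested compounds on the plate plus 3 SD, cut at about 37% in these data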;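 note: 0% = orexin A challenge wells and 100% = SB-334867-A antagonist wells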
CHO parental Ca – signal in parental CHO cells, OX1R antagonist counter-screen. AID 463079. hit rate 0.63% among 330,000. inhibition, % at 5.6 µM. parental CHO-K1, ATP-induced calcium, Fluo-8 fluorescence;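 active = inhibition above that plate's mean sample inhibition plus 3 SD, cut at about 26% in these data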;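 note: 0% = ATP-challenged DMSO wells and 100% = DMSO wells without ATP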
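Assay system – parental CHO cells · Reagent – ATP stimulus · Detection – intracellular calcium via Fluo-8 no-wash fluorescent dye · Evaluation – percent inhibition of ATP-evoked calcium rise, normalized to controls · Controls – ATP wells versus no-ATP DMSO wells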
TAAR1 antag – human TAAR1 antagonism; Q96RJ0; CHO RD-HGA16 TAAR1, Fluo-8 calcium fluorescence, antagonist; inhibition, % at 3 µM; hit rate 1.5% among 360,000;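 active = inhibition above a per-plate cutoff, the mean inhibition of test compounds on that plate plus 3 SD, cut at about 49% in these data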;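 note: 0% = DMSO plus EC80 beta-PEA response and 100% = DMSO alone without agonist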
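Test system: hTAAR1-expressing CHO RD-HGA16 cells, Gα16-coupled; Probe or stimulus: EC80 β-phenethylamine stimulus; Compound dosing: single nominal final test compound concentration of 3 µM; Timing: 140 s kinetic read after compound, 140 s after agonist; Signal: Fluo-8 calcium-sensitive fluorescence; Measure: % inhibition of agonist calcium response; Controls: DMSO and EC80 PEA controls.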
OX1R HTRF confirm – confirmation of human orexin 1 receptor antagonists, HTRF format. hit rate 49% among 1,800. inhibition, % at 6.6 µM. shares compounds with OX1R antag-1. OX1R-expressing cells, HTRF antagonist assay; in the data active = inhibition above about 55%;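 note: CHO cells expressing OX1R stimulated with orexin A at about EC80; 0% = agonist challenge alone and 100% = reference antagonist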
CHO-K1 HTRF – counter-screen for OX1R antagonists: effect in parental CHO-K1 cells | shares compounds with OX1R antag-1 | HTRF counterscreen | inhibition, % at 6.6 µM | hit rate 48% among 1,800 | AID 493232; in the data active = inhibition above about 17%;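 note: 0% = agonist challenge with vehicle and 100% = vehicle alone without agonist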
Starred values were filed as active, the others as inactive; / = not tested or not shown; + = active, no number. In the library only some 4.6% were active in any assay of this set; here they are far more common.

SMILES	TAAR1 agonist	OX1R antag-1	GPR7 antag	OX1R antag-2	CHO parental Ca	TAAR1 antag	OX1R HTRF confirm	CHO-K1 HTRF
N#Cc1ncc(-c2ccc3c(c2)OCCOCCOCCOCCOCCO3)nc1C#N	4	109*	-3	-12	-11	-10	32	4
Cc1cc(C)c[n+](C2=C([O-])c3ccccc3C(=O)/C2=N\S(=O)(=O)c2cccs2)c1	2	48	-3	-5	3	-5	/	/
N#CC1=C(N)Oc2c(oc(CO)cc2=O)C1c1ccsc1 (stereo not drawn)	15	92*	-5	8	14	-3	23	18*
COc1ccc(CCn2c(=N)c(C(=O)N3CCN(C)CC3)cc3c(=O)n4ccccc4nc32)cc1	8	105*	-11	-27	-21	13	38	51*
CC(=O)C1=CCC(c2cccc(Cl)c2)N(S(=O)(=O)c2ccc(C)cc2)C1 (stereo not drawn)	3	/	/	/	/	23	/	/
O=[N+]([O-])c1ccccc1C=NN1CCCCCC1	-1	/	/	/	/	-16	/	/
CC(=O)c1cccc(S(=O)(=O)Nc2ccccc2N2CCOCC2)c1	3	6	/	-2	-2	-3	/	/
O=[N+]([O-])c1ccc(C[n+]2cccc3ccc4cccnc4c32)cc1	2	137*	-9	0	-13	-4	45	56*
CC1(C)OC(=O)C(=NNc2ccc(O)cc2)C(=O)O1	3	82*	-8	-4	23	-21	19	24*
COc1ccccc1N1CCN(C(=O)Cc2c(C(=O)O)[nH]c3ccc(Cl)cc23)CC1	4	12	-9	-5	-9	7	/	/
Cc1ccc(NC(=O)COC(=O)C2=COCCO2)c([N+](=O)[O-])c1	4	17	1	-10	1	-26	/	/
CN(C)c1ccc(/C=c2\sc3n(c2=O)CCCN=3)cc1	18	116*	-4	-13	-11	3	36	31*
CC1(C)CC(NC(=O)c2cc([N+](=O)[O-])cc([N+](=O)[O-])c2)CC(C)(C)N1	1	98*	-5	-2	-6	-7	78*	78*
O=C1OCC/C1=C\NCCCN/C=C1\CCOC1=O	14	/	/	/	/	-29	/	/
CCCC(=O)N1CCC1(C)C(=O)Nc1ncc(C(=O)OC)s1 (stereo not drawn)	2	/	/	/	/	-21	/	/
COc1ccc(NC(=O)Nc2cccc3c2O[C@H](CN(C)C(=O)Nc2ccccc2)[C@@H](C)CN([C@H](C)CO)C3=O)cc1	8	0	/	-13	-9	37	/	/
Cn1ncc2c(Nc3ccc4ccccc4c3)ncnc21	3	78*	-4	-20	-17	-6	78*	2
CC(C)[C@H](NC(=O)N1CCOCC1)C(=O)N1CCC[C@H]1C(=O)NCc1ccccc1	0	/	/	/	/	13	/	/
CCCCCc1c(-c2ccc(F)cc2F)ncn1CCc1ccccc1OC	7	/	/	/	/	33	/	/
O=Nc1c(O)[nH]c2ccc(F)cc12	12	15	-12	0	3	0	/	/
CN(C1CCS(=O)(=O)C1)S(=O)(=O)c1cccc2nsnc12 (stereo not drawn)	10	90*	8	-18	-12	-1	49	41*
COc1ccc(CCNC(=O)c2cc3c(=O)n4ccccc4nc3n(CC3CCCO3)c2=N)cc1OC (stereo not drawn)	1	82*	12	-35	-6	4	60*	77*
O=C(NC1CCCCC1)C1c2ccccc2OCC(=O)N1Cc1ccco1 (stereo not drawn)	1	/	/	/	/	-10	/	/
CC(=O)Nc1cccc(Nc2cc(C)nn2C)c1	1	/	/	/	/	-18	/	/
CCOC(=O)C(=O)N=Nc1c(O)n(C)c2ccccc12	0	183*	-12	-91	-6	20	49	75*
SMILES	TAAR1 agonist	OX1R antag-1	GPR7 antag	OX1R antag-2	CHO parental Ca	TAAR1 antag	OX1R HTRF confirm	CHO-K1 HTRF
COc1ccccc1CCNC(=O)C1CC(=O)N(c2ccccc2F)C1 (stereo not drawn)	2	/	/	/	/	-7	/	/
Cn1nnc(NC(=O)c2ccc([N+](=O)[O-])cc2Cl)n1	4	94*	-14	16	15	5	66*	53*
O=C(NC(Cc1ccccc1)C(=O)O)c1ccccc1 (stereo not drawn)	3	7	2	-5	-5	-3	/	/
CCCCn1c(=O)nc2n(-c3ccccc3)c3ccccc3cc-2c1=O	2	31	-1	-43	-26	0	/	/
CCn1c2ccccc2c2cc(NC(=O)COC(=O)c3cc(OC)c(OC)cc3OC)ccc21	0	80*	-7	19	-17	16	89*	12
O=C(COc1ncnc2cc([N+](=O)[O-])ccc12)NCc1ccc2c(c1)OCO2	5	81*	-11	-17	-10	0	34	45*
O=C(O)c1c2c(nc3ccccc13)/C(=C/c1c(F)cccc1F)CCC2	-1	113*	12	9	1	-10	45	18*
O=C(CSc1ncnc2nc[nH]c12)c1ccc2ccccc2c1	23	84*	-8	23	-2	21	34	-1
COc1ccccc1C(=O)NC1CCSc2ccccc21 (stereo not drawn)	4	80*	3	-13	-19	-35	66*	-8
O=C(COc1ncnc2ccccc12)Nc1cccc([N+](=O)[O-])c1	0	14	4	2	-1	-5	/	/
CCCCNc1ccc2nsnc2c1[N+](=O)[O-]	3	120*	-12	-10	1	-14	59*	90*
N=c1c(C(=O)NCc2ccc(F)cc2)cc2c(=O)n3ccccc3nc2n1CCCN1CCOCC1	2	82*	5	-2	0	-24	65*	35*
CC/C(C)=N\N=C\c1c(O)n(CC)c2cc(C3=NNC(=O)CC3)ccc12	/	88*	-17	-7	-13	/	21	14
Cc1ccc2nc(Nc3ccccc3)c(/C=N/O)c(=O)n2c1	6	98*	-12	0	-22	11	62*	10
CC(C)(C)c1ccc(C(=O)Nc2cccnc2)cc1	1	9	-8	5	10	-9	/	/

Bioassay records as filed in PubChem.
